Experimental data reported in ChEMBL document CHEMBL3992505, “Optimization of substituted imidazobenzodiazepines as novel asthma treatments” (Eur J Med Chem, 2017).
The source made the active and inactive calls. The calls are words filed in the database; no cut-off is given here.

Legend:
[1] = Half life in human liver microsomes at 10 uM by LC-MS/MS analysis; assay type: ADME, microsome
Cavia porcellus = organism: Cavia porcellus; test: Inhibition of substance P-induced smooth muscle contractile force in guinea pig tracheal rings at 16 uM after 1 hr; assay type: functional
[2] = Elimination rate constant in mouse lung at 5 mg/kg, ip by LC/MS/MS analysis; assay type: ADME, organism-based
Blood [3] = test: Half life in mouse blood at 5 mg/kg, ip by LC/MS/MS analysis; assay type: ADME, organism-based; conditions: in vivo
[4] = AUC (0 to t) in mouse blood at 5 mg/kg, ip by LC/MS/MS analysis; assay type: ADME, organism-based
[5] = Half life in mouse lung at 5 mg/kg, ip by LC/MS/MS analysis; assay type: ADME, organism-based
[6] = target: GABA A receptor alpha-4/beta-3/gamma-2 (Homo sapiens) (UniProt P18507+P28472+P48169); test: Activity at GABAA alpha4beta3gamma2 receptor (unknown origin) expressed in HEK293T cells assessed as potentiation of GABA-mediated increase in channel current under holding potential at -80 mV at 1 uM by patch clamp assay; assay type: cell-based
[7] = Half life in mouse brain at 5 mg/kg, ip by LC/MS/MS analysis; assay type: ADME, organism-based
[8] = Cmax in mouse blood at 5 mg/kg, ip by LC/MS/MS analysis; assay type: ADME, organism-based; set-up: dose 5 mg/kg, route intraperitoneal
Blood [9] = test: Elimination rate constant in mouse blood assessed as (S)-7-Methoxy-N-methyl-9-oxo-11,12,13,13a-tetrahydro-9H-benzo[e]imidazo[5,1-c]pyrrolo[1,2-a][1,4]diazepine-1-carboxamide at 5 mg/kg, ip by LC/MS/MS analysis; assay type: ADME, organism-based; conditions: in vivo
Brain = test: Cmax in mouse brain at 5 mg/kg, ip by LC/MS/MS analysis; assay type: ADME, organism-based; set-up: dose 5 mg/kg, route intraperitoneal; conditions: in vivo
[10] = Cmax in mouse lung at 5 mg/kg, ip by LC/MS/MS analysis; assay type: ADME, organism-based; set-up: dose 5 mg/kg, route intraperitoneal
Blood [11] = test: Drug metabolism in mouse blood assessed as (S)-7-Methoxy-9-oxo-11,12,13,13a-tetrahydro-9H-benzo[e]imidazo[5,1-c]pyrrolo[1,2-a][1,4]di-azepine-1-carboxylic acid formation at 5 mg/kg, ip by LC/MS/MS analysis; assay type: ADME, organism-based; conditions: in vivo
Mus musculus = test: Antiasthamatic effect in BALB/c mouse model of ovalbumin-induced asthma assessed as inhibition of airway hyperresponsiveness at 40 mg/kg, ip administered 40 mins as single dose prior to measurement; assay type: functional, organism-based
[12] = Tmax in mouse brain at 5 mg/kg, ip by LC/MS/MS analysis; assay type: ADME, organism-based
[13] = Cytotoxicity in HEK293 cells after 48 hrs by Cell-titer Glo reagent based assay; conditions: human, read-out: LD50
Method in brief: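 Cells (HEK293, HepG2 or BEAS2B) exposed to compounds at a range of concentrations for 48 h; viability read by Cell-Titer Glo luminescence. Normalized to DMSO (negative) and 3-dibutylamino-1-(4-hexyl-phenyl)-propan-1-one at 150 μM final in DMSO (positive).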

Blood [14] = test: AUC (0 to t) in mouse blood assessed as (S)-7-Methoxy-N-methyl-9-oxo-11,12,13,13a-tetrahydro-9H-benzo[e]imidazo[5,1-c]pyrrolo[1,2-a][1,4]diazepine-1-carboxamide at 5 mg/kg, ip by LC/MS/MS analysis; assay type: ADME, organism-based; conditions: in vivo

COc1ccc2c(c1)C(=O)N1CCC[C@H]1c1c(C(=O)N(C)C)ncn1-2
half-life at 10 µM [1]: 705 min | inhibition (Cavia porcellus): Active | k el [2]: 0.000983 s⁻¹ | t1/2 (Blood [3]): 8.8 min | AUC(0-t) [4]: 103 ng·h/mL | half-life [5]: 11.7 min | Activity [6]: 319 to 545% | half-life [7]: 10.3 min | Cmax [8]: 691 ng/mL | Kel (Blood [9]): 0.028 min⁻¹ | Cmax (Brain): 123 ng/g | Cmax [10]: 30 ng/g | Drug metabolism (Blood [11]): Metabolite_Notdetected | Activity (Mus musculus): inactive | Tmax [12]: 10 min | CC50 at 48 h [13]: > 400 µM | AUCt (Blood [14]): 64675 ng·min/mL
